# High-throughput results as filed in PubChem BioAssay.
# Most compounds without a hit are left out; they make up all but 2.3% or so of the library.
# GPR7 antag = GPR7 receptor antagonists, primary screen, cell-based, fluorescence, single concentration | AID 1861, 2009 | inhibition, % at 4.4 µM | hit rate 1.1% among 290,000 | Neuropeptides B/W receptor type 1 (Homo sapiens), P48145 | GPR7-expressing cells, fluorescence antagonist assay; in the data active = inhibition above about 16%, passing the limit was not always enough;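 note: cells stimulated with the agonist NPW; 0% = agonist with vehicle and 100% = vehicle without agonist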
# Target sequence (P48145 whole entry, looked up): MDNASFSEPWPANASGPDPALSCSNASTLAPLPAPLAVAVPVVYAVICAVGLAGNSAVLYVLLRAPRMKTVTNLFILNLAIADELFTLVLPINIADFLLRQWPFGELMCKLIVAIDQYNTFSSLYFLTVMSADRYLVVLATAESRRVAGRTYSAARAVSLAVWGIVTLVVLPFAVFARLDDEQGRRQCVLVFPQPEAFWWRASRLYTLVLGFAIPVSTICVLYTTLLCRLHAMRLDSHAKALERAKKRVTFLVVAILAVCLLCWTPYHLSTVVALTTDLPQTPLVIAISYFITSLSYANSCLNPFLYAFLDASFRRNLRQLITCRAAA
# EBNA-1 inhibitor = EBNA-1 DNA-binding inhibitors, primary screen, biochemical, fluorescence polarization; inhibition, % at 14.8 µM; AID 1950, 2009; hit rate 0.34% among 300,000; in the data active = inhibition above about 28%
# core dimer inh = inhibitors of HCV core protein dimerization, primary screen, biochemical, TR-FRET, high-throughput; hit rate 0.33% among 300,000; inhibition, % at 5 µM; TR-FRET GST/Flag-core106 dimerization, 1536-well;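 active = inhibition above the mean of all tested compounds plus 3 SD, set per screening campaign, cut at about 45% in these data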
#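 test system = GST/Flag-tagged HCV core106 proteins | probe or stimulus = Eu donor and XL665 acceptor anti-tag antibodies | times = compound-protein-antibody incubation 4 h at 22.5 °C | signal = TR-FRET, excitation 340 nm, emission 617 and 671 nm | measure = percent inhibition of core106 dimerization signal | controls = wells lacking GST-core106 and wells with excess unlabelled core106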
# ZTA counter = blocks Epstein-Barr virus ZTA, an EBNA-1 counter-screen. P03206. ZTA-DNA binding, fluorescence polarization. inhibition, % at 11 µM. hit rate 0.15% among 320,000; in the data active = inhibition above about 33%
# HCV NS3 hel inh = inhibitors of HCV NS3 helicase, primary screen, biochemical, Cy5 molecular beacon fluorescence | NS3 helicase DNA unwinding | inhibition, % at 10.9 µM | hit rate 0.56% among 290,000 | AID 1800, 2009;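 active = inhibition above the mean of all tested compounds plus 3 SD, set per campaign, cut at about 35% in these data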;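 note: 0% = DMSO wells and 100% = thioflavine S control wells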
#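 Test system: hepatitis C virus NS3 helicase domain fragment enzyme. Also added: annealed dual-labelled DNA beacon duplex, ATP-started. Timing: 60 min unwinding reaction at 25 °C after ATP addition. Technique: Cy5 fluorescence. Measure: % inhibition of unwinding.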
# EBV gp42 inh = Epstein-Barr virus gp42 inhibitors, primary screen, biochemical, uHTS, fluorescence polarization | Glycoprotein 42 (Epstein-Barr virus (strain AG876)), Q1HVG2 | Fluorescence polarization binding assay, mP read-out | inhibition, % (tested at 21.74 µM) | hit rate 0.42% among 220,000; in the data active = inhibition above about 50%
# Target sequence (Q1HVG2 whole entry, looked up): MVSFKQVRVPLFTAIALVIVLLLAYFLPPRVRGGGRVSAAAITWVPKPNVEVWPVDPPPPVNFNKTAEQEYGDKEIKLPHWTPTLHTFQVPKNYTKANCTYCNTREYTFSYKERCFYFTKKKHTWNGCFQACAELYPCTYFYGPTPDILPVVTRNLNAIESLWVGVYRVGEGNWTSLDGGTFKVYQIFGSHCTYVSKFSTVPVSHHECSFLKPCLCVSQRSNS
# EBNA-1 confirm = EBNA-1 DNA-binding inhibitors, retest, confirmation, biochemical, fluorescence polarization, triplicate; shares compounds with EBNA-1 inhibitor; hit rate 35% among 830; inhibition, % at 14.8 µM; AID 2292, 2010; Recombinant EBNA-1 DBD, Cy5-DNA fluorescence polarization;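 active = mean inhibition across replicates above a set limit taken from the earlier primary screen, cut at about 28% in these data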;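 note: plate controls were EBNA-1 protein with DMSO for no effect and wells lacking EBNA-1 for full effect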
# ZTA DNA inh trip = EBV Zta DNA binding inhibitors, counter-screen for EBNA-1 inhibitor project, biochemical, fluorescence polarization, triplicate; shares compounds with EBNA-1 inhibitor; Zta-ZRE DNA binding, Cy5 fluorescence polarization; inhibition, % at 11.1 µM; 830 tested, under 10 active; AID 2328, 2010;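 active = mean inhibition over triplicates above a set limit taken from the primary EBNA-1 screen, cut at about 37% in these data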;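 note: purified full length Zta protein with Cy5 labeled ZRE DNA probe; 0% = Zta with DMSO and 100% = wells lacking Zta protein; inhibitors lower polarization by freeing the labeled DNA probe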
# Zta DNA confirm = EBV Zta binding to ZRE DNA, inhibitors, confirmation, biochemical, fluorescence polarization, triplicate | shares compounds with ZTA counter | inhibition, % at 11.1 µM | hit rate 30% among 320;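 active = mean inhibition across triplicate runs above the hit threshold derived for the original primary screen, cut at about 33% in these data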;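 note: 0% = Zta with DMSO and 100% = wells lacking Zta protein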
# EBNA1 counter = EBNA-1 DNA-binding inhibition, counter-screen for ZTA inhibitor project, biochemical, fluorescence polarization; 320 tested, under 10 active; AID 2362, 2010; inhibition, % at 14.8 µM; shares compounds with ZTA counter; call rule not given here
# An asterisk follows results filed as active; · = not tested or not shown.
SMILES,GPR7 antag,EBNA-1 inhibitor,core dimer inh,ZTA counter,HCV NS3 hel inh,EBV gp42 inh,Zta DNA confirm,EBNA1 counter,others
C#CCOCCOCCOCCNc1nc(N2CCN(C(=O)CCCCCCCCCCNC(=O)Cn3cc(CCCCCN)nn3)CC2)nc(N2CCN(C(=O)CCCCCCCCCCNC(=O)[C@H]([C@@H](C)CC)n3cc(CCCCN=C(N)N)nn3)CC2)n1,·,3.4,-0.1,60.8*,·,·,47.7*,-10.8,
Cc1cc(C)c(NS(=O)(=O)c2ccc(NC(=O)/C=C/C(=O)O)cc2)c(C)c1,-6.9,-2.2,1.7,1.6,1.3,-3.4,·,·,
CCCCCCCCCCCCN1C/C(=C\C(=O)OCC)c2cc(C(F)(F)F)ccc2S1(=O)=O,-12.4,12.6,12.0,-1.3,25.2,·,·,·,
CS(=O)(=O)N(CCc1ccccc1)CC(=O)N1CCN(Cc2ccc3c(c2)OCO3)CC1,-5.4,-2.0,-3.2,-1.5,-4.7,-9.4,·,·,
C#CCOCCOCCOCCNc1nc(N2CCN(C(=O)CCCCCCCCCCNC(=O)[C@H]([C@@H](C)CC)n3cc(CCCCCN)nn3)CC2)nc(N2CCN(C(=O)CCCCCCCCCCNC(=O)[C@H]([C@@H](C)CC)n3cc(CCCCN=C(N)N)nn3)CC2)n1,·,5.1,7.0,163.3*,·,·,54.5*,-15.0,
Cc1ccc(-c2c(=O)n(O)c3ccccc3[n+]2[O-])cc1,-11.4,·,·,·,2.9,·,·,·,
COc1ccc(N(C(=O)c2ccco2)C(C(=O)NC2CCCC2)c2cccs2)c(OC)c1 (centres undefined),-3.6,54.6*,-0.1,17.5,4.9,·,·,·,EBNA-1 confirm=8.3;ZTA DNA inh trip=12.8
COc1ccc(-c2nc(N)n(C(=O)c3cccs3)n2)cc1,-9.8,9.8,3.2,79.0*,-18.5,-11.6,-6.2,-9.7,
CC(=O)Nc1ccc(C(=O)/C=C/c2ccco2)cc1,-4.5,0.7,3.6,15.8,20.4,-8.8,·,·,
CC(=O)Nc1ccc(S(=O)(=O)N(C)CC(=O)OCC(=O)N(C)c2ccccc2)cc1,-2.1,6.8,-2.4,-3.9,0.2,·,·,·,
Cc1ccccc1C(=O)N1CCN(c2ccc(NC(=O)c3ccc4c(c3)OCCO4)cc2)CC1,24.4,10.9,-3.0,-8.8,-4.8,·,·,·,
C#CCOCCOCCOCCNc1nc(N2CCN(C(=O)CCCCCCCCCCNC(=O)[C@H]([C@@H](C)CC)n3cc(CCCCN=C(N)N)nn3)CC2)nc(N2CCN(C(=O)CCCCCCCCCCNC(=O)[C@H](CCCCN)n3cc(C)nn3)CC2)n1,·,5.7,22.1,56.2*,·,·,68.5*,-8.6,
COc1cccc(C(=O)NNC2OC(CO)C(O)C2O)c1 (centres undefined),-6.7,10.7,2.5,8.5,-2.5,-6.8,·,·,
COc1ccc(OC)c(NC(=O)COC(=O)CCC2CCCC2)c1,·,·,·,-6.6,·,·,·,·,
Cc1cccc(CN2C(=O)/C(=C\c3ccc(C(=O)NCCCN4CCN(C)CC4)cc3)Oc3ccccc32)c1,4.8,5.4,-11.4,69.7*,-73.4,·,49.8*,-9.7,
O=C(Nc1ccc(-c2nc3ccc(NC(=O)c4cccs4)cc3[nH]2)cc1)c1cccs1,6.3,-12.1,-3.4,55.3*,18.0,9.8,43.0*,3.9,
O=C(NCc1ccco1)c1ccc(N2CCOCC2)c([N+](=O)[O-])c1,-11.1,2.9,1.4,-1.0,3.8,-0.9,·,·,
C=CCn1c(SCC(=O)NC(=O)NCc2ccco2)nc2sc(C)c(C)c2c1=O,-2.5,46.9*,11.2,9.1,-0.3,-9.2,·,·,EBNA-1 confirm=31.7*;ZTA DNA inh trip=2.3
COc1ccc(Cn2c(SCc3ccc(C)cc3)nc3cc(OC)c(OC)cc3c2=N)cc1Cl,-8.0,8.9,-0.9,35.4*,-93.9,-14.6,11.7,23.5,
Cc1ccc(N2CCN(C3=NC(=O)/C(=C\c4cn[nH]c4-c4ccccc4)S3)CC2)cc1,-5.3,93.1*,24.2,-5.6,7.2,6.6,·,·,EBNA-1 confirm=42.7*;ZTA DNA inh trip=-3.4
O=C(N/N=C/c1ccccc1O)NC12CC3CC(CC(C3)C1)C2,-5.5,-0.3,11.0,-1.3,-12.6,·,·,·,
Cc1cccc(C(=O)Oc2ccccc2/C=N/Nc2ccc([N+](=O)[O-])cc2)c1,-9.2,34.4*,1.7,4.5,9.1,-36.6,·,·,EBNA-1 confirm=40.9*;ZTA DNA inh trip=0.5
O=C1OC(c2cccs2)=N/C1=C/c1ccc(-c2cccc(C(=O)O)c2)o1,-18.7,·,·,·,29.9,-60.5,·,·,
CCc1cc(C(=O)N2CCCc3ccccc32)sc1C,-9.5,-6.7,4.7,-23.4,-0.7,·,·,·,
C[C@H]1CNC(=O)C(=O)N1C[C@H](Cc1ccc(O)cc1)NC(=O)CC12CC3CC(CC(C3)C1)C2,-3.8,-1.4,-8.0,-0.8,4.2,·,·,·,
SMILES,GPR7 antag,EBNA-1 inhibitor,core dimer inh,ZTA counter,HCV NS3 hel inh,EBV gp42 inh,Zta DNA confirm,EBNA1 counter,others
CCCCc1ccc(NC(=O)OC)cc1,-3.2,1.6,-0.8,166.2*,-10.7,-5.5,0.1,2.9,
O=C(Nc1cccc(Cl)c1Cl)C1CC(=O)N(c2ccc(Br)cc2)C1 (centres undefined),-7.5,59.6*,5.5,6.9,3.1,-5.0,·,·,EBNA-1 confirm=21.3;ZTA DNA inh trip=8.5
O=C(Nc1ccc(Cl)c(Cl)c1)c1ccccc1,·,-0.4,3.6,-6.1,·,·,·,·,
CC(C)NC(=O)CCCN1C(=O)c2ccccc2Sc2ncccc21,-5.8,-0.3,-4.2,-13.6,8.8,·,·,·,
CC(C)(O)C(=O)NN(C(=O)c1ccccc1)c1ccc2ccccc2c1,8.8,4.5,-8.5,-14.7,-8.0,-8.4,·,·,
Cc1ccc(-c2cc(C(=O)NCCCN3CCOCC3)c3ccc(Cl)c(C)c3n2)cc1,21.6,-6.1,-11.3,34.0*,-42.6,·,0.7,-3.6,
NC(=O)CSc1nc2sc3c(c2c2ncnn12)CCCC3,-10.4,-3.5,-21.8,37.6*,-1.6,-4.2,6.4,3.1,
